Compound activity as filed in PubChem.
HTRA1 inh – inhibitors of human serine peptidase HTRA1 | recombinant HTRA1, FP-rhodamine activity-based probe, fluorescence polarization | inhibition, % at 5.96 µM | actives 0.5% (n = 340,000); in the data active means inhibition above about 36%
Target sequence (Q92743 whole entry, looked up): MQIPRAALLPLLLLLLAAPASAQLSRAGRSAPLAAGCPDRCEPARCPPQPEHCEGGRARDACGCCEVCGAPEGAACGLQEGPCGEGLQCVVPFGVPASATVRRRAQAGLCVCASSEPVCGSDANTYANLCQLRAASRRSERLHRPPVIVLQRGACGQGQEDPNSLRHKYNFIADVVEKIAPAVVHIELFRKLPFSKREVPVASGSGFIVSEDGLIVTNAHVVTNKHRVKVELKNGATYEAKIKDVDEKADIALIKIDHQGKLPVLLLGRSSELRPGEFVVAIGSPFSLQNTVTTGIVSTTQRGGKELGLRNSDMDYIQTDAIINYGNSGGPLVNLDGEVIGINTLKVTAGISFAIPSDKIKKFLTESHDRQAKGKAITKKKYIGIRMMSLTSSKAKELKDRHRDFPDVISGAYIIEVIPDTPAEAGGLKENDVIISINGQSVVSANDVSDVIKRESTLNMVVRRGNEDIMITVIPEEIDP
PRMT1 FP inh – PRMT1 (human) inhibition, primary screen. Q99873. recombinant PRMT1, activity-based probe fluorescence polarization. inhibition, % at 2.79 µM. actives 1.3% (n = 370,000). AID 652257;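 active means inhibition above about 21% made by adding two undisclosed values, limit read from the data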
SIAE primary – blocks human sialic acid acetylesterase. inhibition, % at 9.66 µM. SIAE FP-Rh probe binding, fluorescence polarization. AID 1053197. actives 0.69% (n = 370,000);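 active means inhibition above a cutoff: mean of compounds within the control limits plus 3 SD of those, cut at about 17% in these data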
TCR-CD3 inh – human TCR-CD3 binding inhibition. inhibition, % at 9.4 µM. TAMRA-labeled TCR probe fluorescence, biochemical. actives 0.37% (n = 360,000); in the data active means inhibition above about 19%;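 further: recombinant mutant TCR 2C K166C tagged with TAMRA read by polarization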
ABHD4 inh – inhibits mouse alpha/beta hydrolase domain 4. actives 0.54% (n = 370,000). purified mABHD4, FP-Rh probe fluorescence polarization. Q8VD66. inhibition, % at 8.92 µM;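 active means inhibition exceeding the mean over every tested compound plus 3 SD, cut at about 30% in these data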
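assay system = mABHD4 protein | compound dosing = single nominal dose of 8.92 µM, 0.89% DMSO final | read-out basis = percent inhibition of probe binding, normalized to plate controls | schedule = Enzyme–compound pre-incubation 45 min, then probe 60 min, both 25 °C | detection = fluorescence polarization, excitation 525 nm, emission 598 nm, BODIPY TMR filters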
PRMT1 inh conf – PRMT1 (human) inhibition, FP confirmation; shares compounds with PRMT1 FP inh; recombinant His-PRMT1, activity-based probe fluorescence polarization; inhibition, % at 2.79 µM; actives 42% (n = 3,300);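 active means mean inhibition across replicates above the hit cutoff derived for the earlier primary screen, cut at about 22% in these data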
A number is an active result; 0 = inactive; - = no result shown. The list is not random: actives were taken first. Their share in the collection is about 2.6%.

SMILES	HTRA1 inh	PRMT1 FP inh	SIAE primary	TCR-CD3 inh	ABHD4 inh	PRMT1 inh conf
Cc1ccc(N2C(=O)CC(Sc3ccccc3C(=O)O)C2=O)cc1C (stereo not given)	0	62	0	0	0	0
O=C(O)/C(=C\c1ccco1)NC(=O)c1cccc2ccccc12	0	33	0	0	0	0
N#CC1=C(N)NC(=S)C(C(N)=O)C1c1ccc([N+](=O)[O-])cc1 (stereo not given)	0	67	0	0	0	0
COc1cc(OC)c(C2CC(=O)N3CN(c4ccccc4)CSC3=C2C#N)cc1OC (stereo not given)	0	52	0	0	0	26
CCOc1ccc(C2CC=C(C(=O)O)CN2S(=O)(=O)c2ccc(C)cc2)cc1 (stereo not given)	-	0	0	-	0	-
Cc1ccc(NC(=O)C2C3C=CC(O3)C2C(=O)O)c(C)c1 (stereo not given)	0	37	0	0	0	0
O=C(Nc1cc(F)cc(F)c1)c1ccc(NCCc2ccccc2)c([N+](=O)[O-])c1	0	0	0	0	0	-
Cc1ccc(NC(=O)c2cc(-c3ccc(C)o3)nc3ccccc23)cc1	0	49	0	0	0	25
Nc1c(C(=O)Nc2ccc(Br)cc2)sc2nc(-c3ccco3)ccc12	0	45	0	0	0	0
O=C(NCc1ccccc1F)C1C2C=CC3(CN(Cc4ccccc4)C(=O)C13)O2 (stereo not given)	-	0	0	-	0	-
NCCc1nnc(SCC(=O)Nc2cccc(Cl)c2)o1	0	25.2	0	0	0	0
Cn1c(SCc2ccccc2)nccc1=O	0	0	0	0	0	-
CCC1=NN2C(=N)/C(=C\c3ccc(SCc4ccco4)o3)C(=O)N=C2S1	0	39	0	0	0	0
COc1ccc(-n2ccnc(SCC(=O)NC3CCCC3)c2=O)cc1	0	0	0	0	0	-
COc1ccc(S[C@]2(C(=O)N3CCN(C(C)=O)CC3)CC(=O)N(C(=O)CCc3ccccc3)[C@@H]2c2ccc(OC)cc2)cc1	-	0	0	-	0	-
Nc1cccn2c(-c3ccc(Cl)cc3)cnc12	0	41.7	0	0	0	0
O=C(O)/C(=C/c1ccco1)NC(=O)c1ccc(Br)o1	0	29	0	0	0	0
Oc1ccc(CNc2cccc(F)c2)c2cccnc12	-	63.0	0	-	0	48.0
S=c1[nH]c2ccc(Cc3ccc4[nH]c(=S)[nH]c4c3)cc2[nH]1	0	30	0	0	0	0
O=C(O)C1C2C=CC(O2)C1C(=O)Nc1ccccc1C(F)(F)F (stereo not given)	0	85	0	0	0	24
CC(=Nc1ccc(C)cc1C)c1sc2ccccc2c1O	0	27	0	0	0	0
Cc1ccc(/C=C2\C(=O)Nc3ccccc32)o1	0	60	0	0	0	0
CN(C)Cc1c(C(C)(C)O)[nH]c2cc(F)ccc12	-	0	0	0	0	-
Cc1cc[n+](-c2[nH]c(=O)sc2/C=N/NC([S-])=Nc2ccccc2)cc1	0	67.3	0	0	0	28.7
Nc1ccc(N=Nc2ccccc2)c2ccccc12	0	0	0	0	0	-
SMILES	HTRA1 inh	PRMT1 FP inh	SIAE primary	TCR-CD3 inh	ABHD4 inh	PRMT1 inh conf
COc1ccc2c(c1)CNC2CS(=O)(=O)NCC(C)C (stereo not given)	-	0	0	-	0	-
Cc1ccc(-n2sc3ccccc3c2=O)cc1S(=O)(=O)N1CCCCC1	0	101	0	0	0	84
COC(=O)c1ccccc1NC(=O)c1ccc2c(c1)OCCO2	0	0	0	0	0	-
COc1cccc(/C=N/NC(=O)C(=O)N2CCCCCC2)c1OC	0	0	0	0	0	-
CC1=CC(C)(C)N2C(=O)C(=O)c3cc(OC(=O)c4ccco4)cc1c32	-	0	0	0	0	-
CC(=O)N1CC=CC1(CC(C)C)C(=O)NCc1cc(F)cc(C(F)(F)F)c1 (stereo not given)	0	0	0	0	0	-
Cc1sc2nc(SCC(=O)Nc3cccc(S(N)(=O)=O)c3)[nH]c(=O)c2c1C	0	27	0	0	0	0
CCOc1ccc(-n2c(COc3ccc(C)cc3)nnc2SCC(=O)c2ccc3ccccc3c2)cc1	-	0	0	-	0	-
Cc1ccc(-c2ccccc2)n1-c1cccc(C(=O)O)c1	0	62	0	0	0	0
COc1ccc(NC(=O)Nc2ccccc2C(=O)N2CCCC2)cc1OC	-	0	0	-	0	-
Cc1cc(/C=N/NC(N)=S)c(C)n1-c1ccc(Br)cc1	0	0	0	0	0	-
O=C1C=C(NNC(=O)c2ccncc2)CC(c2ccccc2)C1 (stereo not given)	0	63	0	0	0	0
COc1ccc(C2SCCN2C(=S)Nc2ccc(Cl)cc2)cc1 (stereo not given)	0	66	0	0	0	0
CCOC(=O)C1CCCCN1C(=O)[C@@H]1CC=C[C@@H]2CCN(c3ccccc3)C(=O)[C@@H]21 (stereo not given in full)	-	0	0	-	0	-
CN1CCS/C1=C/C=C1\SC(=S)N(CC(=O)O)C1=O	0	0	0	0	0	-
C/C=C/C=C/C(=O)c1cc(C)c(OC(=O)CNC(=O)OC(C)(C)C)c(C)c1O	-	0	0	0	0	-
CCOC(=O)C1CCCN(C2CC(=O)N(c3cccc(C(F)(F)F)c3)C2=O)C1 (stereo not given)	0	26	0	0	0	25
O=C(COC(=O)c1ccc[nH]c1=O)NC1CCCCCC1	0	0	0	0	0	-
CN(C)c1ccc(N2C(=O)CC(Sc3ccccc3C(=O)O)C2=O)cc1 (stereo not given)	0	82	0	0	0	43
C=CCN1C(=O)[C@H](CC(=O)N2CCCC2)[C@@]2(C(=O)OCC)CCCC=C12	-	0	0	-	0	-
O=[N+]([O-])c1ccc(CS(=O)c2ccccc2)cc1 (stereo not given)	0	0	0	0	0	-
CN(C)c1ccc(C(=S)N2CCN(Cc3ccccc3)CC2)cc1	0	55	0	0	0	64
